Tested on: Staphylococcus aureus
Test: Bactericidal activity against methicillin-resistant Staphylococcus aureus ATCC 43300 assessed as reduction in microbial growth measured after 18 hrs by CLSI based broth microdilution method
Type: functional
Conditions: not given; call rule not given here
O=C(Nc1nc(C(F)(F)F)c(-c2csc(Nc3ccc(O)c(C(=O)O)c3)n2)s1)c1ccccc1 gave an MBC of over 64 µg/mL.

Tested on: not listed separately
Test: Cytotoxicity against african green monkey Vero E6 cells assessed as reduction in cell viability by MTT assay
Type: toxicity, cell-based
Conditions: chlorocebus sabaeus, Vero E6 cells (Vero C1008)
In short: (§1)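 MTT viability on HeLa or VeroE6 cells, run in parallel with the antiviral assays. CC50 from variable-slope sigmoidal dose–response regression.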
Molecule O=C(Nc1nc(C(F)(F)F)c(-c2csc(Nc3ccc(O)c(C(=O)O)c3)n2)s1)c1ccccc1 has a CC50 of over 50 µM.

Tested on: Streptococcus pyogenes
Test: Antibacterial activity against Streptococcus pyogenes ATCC 12344 assessed as reduction in microbial growth measured after 18 hrs by CLSI based broth microdilution method
Type: functional
Conditions: not given
In short: (§2)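 MIC by CLSI broth microdilution in Mueller–Hinton medium, triplicate. Inoculum 5 × 10^4 CFU per well. Compounds taken up in DMSO (50 mg mL−1 stock) and diluted in medium. Read after 18 h at 35 ± 2 °C.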
O=C(Nc1nc(C(F)(F)F)c(-c2csc(Nc3ccc(O)c(C(=O)O)c3)n2)s1)c1ccccc1 gave an MIC of 4 µg/mL.

Tested on: rhinovirus A16
Conditions: hela
In the case of O=C(Nc1nc(C(F)(F)F)c(-c2csc(Nc3ccc(O)c(C(=O)O)c3)n2)s1)c1ccccc1, the IC50 is reported as “Not Active”.

Tested on: Acinetobacter baumannii
Test: Synergistic antibacterial activity against Acinetobacter baumannii ATCC 17978 incubated for 18 to 24 hrs in presence of colistin by broth microdilution method
Type: functional
Conditions: time 18-24 hrs
For O=C(Nc1nc(C(F)(F)F)c(-c2csc(Nc3ccc(O)c(C(=O)O)c3)n2)s1)c1ccccc1, the MAC was over 64 µg/mL.

Tested on: Staphylococcus epidermidis
Test: Antibacterial activity against linezolid-resistant Staphylococcus epidermidis SI-1266 assessed as reduction in microbial growth measured after 18 hrs by CLSI based broth microdilution method
Type: functional
Conditions: not given
In short: (§3)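 Gram-positive clinical isolates; compounds dissolved in DMSO (50 mg mL−1 stock) and diluted in medium; MIC by CLSI broth microdilution in Mueller–Hinton medium, inoculum 5 × 10^4 CFU per well, read after 18 h at 35 ± 2 °C; triplicate.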
With O=C(Nc1nc(C(F)(F)F)c(-c2csc(Nc3ccc(O)c(C(=O)O)c3)n2)s1)c1ccccc1 the MIC was 32 µg/mL.

Tested on: Klebsiella pneumoniae
Test: Synergistic antibacterial activity against Klebsiella pneumoniae ATCC 13833 incubated for 18 to 24 hrs in presence of colistin by broth microdilution method
Type: functional
Conditions: time 18-24 hrs
In the case of O=C(Nc1nc(C(F)(F)F)c(-c2csc(Nc3ccc(O)c(C(=O)O)c3)n2)s1)c1ccccc1, the MAC is reported as over 64 µg/mL.

Tested on: Enterococcus faecium
Test: Antibacterial activity against Vancomycin resistant Enterococcus faecium SI-1831 assessed as reduction in microbial growth measured after 18 hrs by CLSI based broth microdilution method
Type: functional
Conditions: not given
In short: as §3
O=C(Nc1nc(C(F)(F)F)c(-c2csc(Nc3ccc(O)c(C(=O)O)c3)n2)s1)c1ccccc1 gave an MIC of 32 µg/mL.

Tested on: Streptococcus pyogenes
Test: Bactericidal activity against Streptococcus pyogenes ATCC 12344 assessed as reduction in microbial growth measured after 18 hrs by CLSI based broth microdilution method
Type: functional
Conditions: not given
In short: (§4)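 MBC by CLSI broth microdilution in Mueller–Hinton medium, triplicate. Inoculum 5 × 10^4 CFU per well. Read after 18 h at 35 ± 2 °C.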
For O=C(Nc1nc(C(F)(F)F)c(-c2csc(Nc3ccc(O)c(C(=O)O)c3)n2)s1)c1ccccc1, the MBC was 32 µg/mL.

Tested on: not listed separately
Test: Cytotoxicity against human HeLa cells assessed as reduction in cell viability by MTT assay
Type: toxicity, cell-based
Conditions: not given
In short: as §1
With O=C(Nc1nc(C(F)(F)F)c(-c2csc(Nc3ccc(O)c(C(=O)O)c3)n2)s1)c1ccccc1 the CC50 was over 50 µM.

Tested on: Escherichia coli
Test: Synergistic antibacterial activity against Escherichia coli CCUGT incubated for 18 to 24 hrs in presence of colistin by broth microdilution method
Type: functional
Conditions: time 18-24 hrs
O=C(Nc1nc(C(F)(F)F)c(-c2csc(Nc3ccc(O)c(C(=O)O)c3)n2)s1)c1ccccc1 showed an MAC of over 64 µg/mL.

Tested on: Staphylococcus aureus
Test: Antibacterial activity against methicillin-resistant Staphylococcus aureus ATCC 43300 assessed as reduction in microbial growth measured after 18 hrs by CLSI based broth microdilution method
Type: functional
Conditions: not given
In short: as §3
Work on O=C(Nc1nc(C(F)(F)F)c(-c2csc(Nc3ccc(O)c(C(=O)O)c3)n2)s1)c1ccccc1 yielded an MIC of 32 µg/mL.

Tested on: enterovirus D68
Conditions: hela
For O=C(Nc1nc(C(F)(F)F)c(-c2csc(Nc3ccc(O)c(C(=O)O)c3)n2)s1)c1ccccc1, the IC50 was “Not Active”.

Tested on: Enterococcus faecalis
Test: Bactericidal activity against Enterococcus faecalis ATCC 29212 assessed as reduction in microbial growth measured after 18 hrs by CLSI based broth microdilution method
Type: functional
Conditions: not given
In short: as §4
Work on O=C(Nc1nc(C(F)(F)F)c(-c2csc(Nc3ccc(O)c(C(=O)O)c3)n2)s1)c1ccccc1 yielded an MBC of over 32 µg/mL.

Tested on: Enterococcus faecalis
Test: Antibacterial activity against Enterococcus faecalis ATCC 29212 assessed as reduction in microbial growth measured after 18 hrs by CLSI based broth microdilution method
Type: functional
Conditions: not given
In short: as §2
O=C(Nc1nc(C(F)(F)F)c(-c2csc(Nc3ccc(O)c(C(=O)O)c3)n2)s1)c1ccccc1 gave an MIC of 16 µg/mL.

Tested on: Staphylococcus epidermidis
Test: Bactericidal activity against linezolid-resistant Staphylococcus epidermidis SI-1266 assessed as reduction in microbial growth measured after 18 hrs by CLSI based broth microdilution method
Type: functional
Conditions: not given
O=C(Nc1nc(C(F)(F)F)c(-c2csc(Nc3ccc(O)c(C(=O)O)c3)n2)s1)c1ccccc1 showed an MBC of 64 µg/mL.

Tested on: Staphylococcus haemolyticus
Test: Antibacterial activity against oxacillin-resistant Staphylococcus haemolyticus SI-6/2011 assessed as reduction in microbial growth measured after 18 hrs by CLSI based broth microdilution method
Type: functional
Conditions: not given
In short: as §3
For O=C(Nc1nc(C(F)(F)F)c(-c2csc(Nc3ccc(O)c(C(=O)O)c3)n2)s1)c1ccccc1, the MIC was 32 µg/mL.

Tested on: Staphylococcus haemolyticus
Test: Bactericidal activity against oxacillin-resistant Staphylococcus haemolyticus SI-6/2011 assessed as reduction in microbial growth measured after 18 hrs by CLSI based broth microdilution method
Type: functional
Conditions: not given
With O=C(Nc1nc(C(F)(F)F)c(-c2csc(Nc3ccc(O)c(C(=O)O)c3)n2)s1)c1ccccc1 the MBC was 64 µg/mL.

Target: Phosphatidylinositol 4-kinase beta (Homo sapiens, UniProt Q9UBF8)
Sequence (Q9UBF8 whole entry): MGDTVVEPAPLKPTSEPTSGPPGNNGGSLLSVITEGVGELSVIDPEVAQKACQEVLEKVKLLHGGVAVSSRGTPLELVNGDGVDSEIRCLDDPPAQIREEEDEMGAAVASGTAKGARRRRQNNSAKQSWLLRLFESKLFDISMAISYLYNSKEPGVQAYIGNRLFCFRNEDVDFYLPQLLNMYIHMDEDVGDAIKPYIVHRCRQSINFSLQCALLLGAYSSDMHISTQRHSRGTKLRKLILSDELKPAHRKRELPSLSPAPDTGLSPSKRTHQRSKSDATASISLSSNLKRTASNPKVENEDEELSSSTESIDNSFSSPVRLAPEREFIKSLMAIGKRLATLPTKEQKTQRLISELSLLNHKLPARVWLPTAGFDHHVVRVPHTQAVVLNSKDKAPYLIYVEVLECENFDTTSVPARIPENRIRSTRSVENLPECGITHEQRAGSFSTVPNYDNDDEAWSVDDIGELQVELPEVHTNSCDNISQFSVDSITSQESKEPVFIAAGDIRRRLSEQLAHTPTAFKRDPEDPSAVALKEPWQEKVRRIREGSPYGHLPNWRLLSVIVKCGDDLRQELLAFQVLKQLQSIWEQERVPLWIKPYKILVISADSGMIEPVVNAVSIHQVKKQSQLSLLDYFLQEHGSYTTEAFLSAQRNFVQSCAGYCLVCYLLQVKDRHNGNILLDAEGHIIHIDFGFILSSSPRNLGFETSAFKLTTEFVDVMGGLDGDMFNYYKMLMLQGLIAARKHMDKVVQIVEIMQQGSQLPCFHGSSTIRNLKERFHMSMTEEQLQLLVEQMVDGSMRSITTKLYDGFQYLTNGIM
Test: Inhibition of recombinant full length his tagged PI4KB (unknown origin) incubated for 10 mins in presence of ATP by ADP-glo kinase assay
Conditions: not given
With O=C(Nc1nc(C(F)(F)F)c(-c2csc(Nc3ccc(O)c(C(=O)O)c3)n2)s1)c1ccccc1 the IC50 was “Not Active”.

Tested on: Staphylococcus warneri
Test: Bactericidal activity against oxacillin-resistant Staphylococcus warneri SI-5/2011 assessed as reduction in microbial growth measured after 18 hrs by CLSI based broth microdilution method
Type: functional
Conditions: not given
Work on O=C(Nc1nc(C(F)(F)F)c(-c2csc(Nc3ccc(O)c(C(=O)O)c3)n2)s1)c1ccccc1 yielded an MBC of 64 µg/mL.

Tested on: Staphylococcus warneri
Test: Antibacterial activity against oxacillin-resistant Staphylococcus warneri SI-5/2011 assessed as reduction in microbial growth measured after 18 hrs by CLSI based broth microdilution method
Type: functional
Conditions: not given
In short: as §3
Molecule O=C(Nc1nc(C(F)(F)F)c(-c2csc(Nc3ccc(O)c(C(=O)O)c3)n2)s1)c1ccccc1 has an MIC of 64 µg/mL.

Tested on: Staphylococcus aureus
Test: Bactericidal activity against Staphylococcus aureus ATCC 25923 assessed as reduction in microbial growth measured after 18 hrs by CLSI based broth microdilution method
Type: functional
Conditions: not given
In short: as §4
Molecule O=C(Nc1nc(C(F)(F)F)c(-c2csc(Nc3ccc(O)c(C(=O)O)c3)n2)s1)c1ccccc1 has an MBC of 32 µg/mL.

Tested on: Enterococcus faecium
Test: Bactericidal activity against Vancomycin resistant Enterococcus faecium SI-3856B assessed as reduction in microbial growth measured after 18 hrs by CLSI based broth microdilution method
Type: functional
Conditions: not given
In the case of O=C(Nc1nc(C(F)(F)F)c(-c2csc(Nc3ccc(O)c(C(=O)O)c3)n2)s1)c1ccccc1, the MBC is reported as over 64 µg/mL.

Tested on: Staphylococcus aureus
Test: Antibacterial activity against Staphylococcus aureus ATCC 25923 assessed as reduction in microbial growth measured after 18 hrs by CLSI based broth microdilution method
Type: functional
Conditions: not given
In short: as §2
Molecule O=C(Nc1nc(C(F)(F)F)c(-c2csc(Nc3ccc(O)c(C(=O)O)c3)n2)s1)c1ccccc1 has an MIC of 16 µg/mL.

Tested on: Bacillus subtilis
Test: Bactericidal activity against Bacillus subtilis ATCC 6633 assessed as reduction in microbial growth measured after 18 hrs by CLSI based broth microdilution method
Type: functional
Conditions: not given
In short: as §4
O=C(Nc1nc(C(F)(F)F)c(-c2csc(Nc3ccc(O)c(C(=O)O)c3)n2)s1)c1ccccc1 gave an MBC of over 32 µg/mL.

Tested on: Enterococcus faecium
Test: Antibacterial activity against Vancomycin/teicoplanin resistant Enterococcus faecium SI-759 assessed as reduction in microbial growth measured after 18 hrs by CLSI based broth microdilution method
Type: functional
Conditions: not given
In short: as §3
In the case of O=C(Nc1nc(C(F)(F)F)c(-c2csc(Nc3ccc(O)c(C(=O)O)c3)n2)s1)c1ccccc1, the MIC is reported as 16 µg/mL.

Tested on: Enterococcus faecium
Test: Antibacterial activity against Vancomycin resistant Enterococcus faecium SI-3856B assessed as reduction in microbial growth measured after 18 hrs by CLSI based broth microdilution method
Type: functional
Conditions: not given
In short: as §3
With O=C(Nc1nc(C(F)(F)F)c(-c2csc(Nc3ccc(O)c(C(=O)O)c3)n2)s1)c1ccccc1 the MIC was 32 µg/mL.

Tested on: Enterococcus faecium
Test: Bactericidal activity against Vancomycin/teicoplanin resistant Enterococcus faecium SI-759 assessed as reduction in microbial growth measured after 18 hrs by CLSI based broth microdilution method
Type: functional
Conditions: not given
For O=C(Nc1nc(C(F)(F)F)c(-c2csc(Nc3ccc(O)c(C(=O)O)c3)n2)s1)c1ccccc1, the MBC was 64 µg/mL.

Tested on: Bacillus subtilis
Test: Antibacterial activity against Bacillus subtilis ATCC 6633 assessed as reduction in microbial growth measured after 18 hrs by CLSI based broth microdilution method
Type: functional
Conditions: not given
In short: as §2
In the case of O=C(Nc1nc(C(F)(F)F)c(-c2csc(Nc3ccc(O)c(C(=O)O)c3)n2)s1)c1ccccc1, the MIC is reported as 16 µg/mL.

Tested on: Zika virus
Conditions: vero e6
With O=C(Nc1nc(C(F)(F)F)c(-c2csc(Nc3ccc(O)c(C(=O)O)c3)n2)s1)c1ccccc1 the IC50 was “Not Active”.

Tested on: Enterococcus faecium
Test: Bactericidal activity against Vancomycin resistant Enterococcus faecium SI-1831 assessed as reduction in microbial growth measured after 18 hrs by CLSI based broth microdilution method
Type: functional
Conditions: not given
In the case of O=C(Nc1nc(C(F)(F)F)c(-c2csc(Nc3ccc(O)c(C(=O)O)c3)n2)s1)c1ccccc1, the MBC is reported as over 64 µg/mL.

Tested on: Pseudomonas aeruginosa
Test: Synergistic antibacterial activity against Pseudomonas aeruginosa ATCC 27853 incubated for 18 to 24 hrs in presence of colistin by broth microdilution method
Type: functional
Conditions: time 18-24 hrs
Molecule O=C(Nc1nc(C(F)(F)F)c(-c2csc(Nc3ccc(O)c(C(=O)O)c3)n2)s1)c1ccccc1 has an MAC of over 64 µg/mL.

Reference: ChEMBL document CHEMBL5532695, “4-Trifluoromethyl bithiazoles as broad-spectrum antimicrobial agents for virus-related bacterial infections or co-infections” (RSC Med Chem, 2024)
